The list is not random: actives were taken first. Their share in the collection is about 2.9%.
FID counter: counter-screen for HCV NS3 helicase inhibitors: DNA intercalator displacement; DNA fluorescent intercalator displacement, fluorescence; actives 0.17% (n = 290,000); inhibition, % at 7.9 µM; in the data active = inhibition above about 37%;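 also: higher means more ethidium bromide displaced from hairpin DNA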
IMP-1 inh: inhibitors of Pseudomonas aeruginosa IMP-1 metallo-beta-lactamase; inhibition, % at 5.6 µM; purified IMP-1, nitrocefin hydrolysis, epi-absorbance fluorescence; actives 0.45% (n = 290,000);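 active = inhibition above the mean plus 3 SD of all compounds in the same screening run, cut at about 4.5% in these data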
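System: purified recombinant IMP-1 beta-lactamase. Medium: Zinc- and detergent-supplemented HEPES buffer, pH 7.1. Compound: one 5.6 µM dose […]. Schedule: 15 min preincubation plus 25 min reaction at 25 °C. Technique: Epi-absorbance fluorescence, 480 nm excitation, 530 nm emission.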
Mot1-301 SUMO: inhibitors of SUMOylation pathway: yeast Mot1-301 growth rescue; growth rescue, % at 18.8 µM; S. cerevisiae Mot1-301 growth rescue, ATP luminescence, 38.5C; percent above DMSO median, 100 means doubled; actives 1% (n = 320,000);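 active = every valid replicate shows activation above 250% relative to neutral control wells; inactive = the rest, any valid replicate at or below 250%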
SUMO HTRF inh: SUMOylation inhibition | P63279 | inhibition, % at 35 µM | actives 0.36% (n = 290,000) | HTRF SUMOylation assay, SAE1/SAE2 + UBC9, in vitro | AID 2006; in the data active = inhibition above about 50%, passing the limit was not always enough
Target sequence (P63279 whole entry, looked up): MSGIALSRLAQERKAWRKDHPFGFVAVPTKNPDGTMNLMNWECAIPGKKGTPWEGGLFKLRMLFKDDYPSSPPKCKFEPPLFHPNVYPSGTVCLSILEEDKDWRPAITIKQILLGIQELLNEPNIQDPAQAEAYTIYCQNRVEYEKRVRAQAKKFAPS
NALP1 inh: blocks the NALP1 inflammasome reconstituted in yeast; S. cerevisiae NALP1/ASC/caspase-1 growth, X-gal OD620, 72 h; inhibition, % at 10 µM; actives 0.61% (n = 280,000); AID 2071; in the data active = inhibition mostly above about 24%, no sharp cut-off; inactive = mostly below about 32%
VIM-2 inh: blocks Pseudomonas aeruginosa VIM-2 metallo-beta-lactamase. AID 1527. actives 0.89% (n = 290,000). purified VIM-2, nitrocefin hydrolysis, epi-absorbance fluorescence. inhibition, % at 5.6 µM;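 active = inhibition above the mean of all tested compounds plus 3 SD, cutoff set per screening run, cut at about 7.5% in these data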;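 also: red hydrolysis product quenches plate fluorescence so inhibitors raise well fluorescence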
Yeast Mot1 SUMO: SUMO pathway inhibitors in yeast Mot1-301 growth; AID 493004; shares compounds with Mot1-301 SUMO; S. cerevisiae Mot1-301 galactose growth, ATP luminescence, 24 h; -100 = growth of slx-deleted rescue strain; 2,300 tested, under 10 active; growth activity, percent, % at 42 µM;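 active = Signal drops as the depositor expects, and the fitted half-maximal dose is no more than ten times the top valid tested dose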;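 also: more negative values mean stronger growth rescue toward the control strain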
Hits are given with their value; - = inactive; . = not tested or not shown; + = active, no number.

SMILES	FID counter	IMP-1 inh	Mot1-301 SUMO	SUMO HTRF inh	NALP1 inh	VIM-2 inh	Yeast Mot1 SUMO
CC1(C)C(C=C(Cl)Cl)C1C(=O)OCc1cccc(Oc2ccccc2)c1 (centres undefined)	.	.	463	.	.	.	-
O=C(NCC(=O)N1CCN(C(=O)c2ccccc2)CC1)c1ccc(Cl)cc1Cl	.	.	-	.	.	.	.
Cc1ccc(C)c(S(=O)(=O)N2CCCOC2CNC(=O)C(=O)NCc2ccccc2)c1 (centres undefined)	-	-	-	-	-	-	.
CC/C(=N\Nc1ccccc1[N+](=O)[O-])c1ccc(O)cc1	-	-	-	-	-	-	.
COc1cc(C(=O)Oc2cc(C)[nH]c(=O)c2[N+](=O)[O-])cc(OC)c1OC	-	-	-	-	-	-	.
CN(C)c1ccc(/C=C/c2cc[n+](C)cc2)cc1	-	-	-	-	-	-	.
Cc1ccc(COc2cccc3c2CCN(Cc2ccc(F)cc2)C3=O)cc1	-	-	-	-	-	-	.
CC1(C)CC(=O)C=C(OC(=O)c2ccc(Cl)cc2)C1	-	-	470	-	-	-	-
COc1cc(C(C2=C(O)CC(C)(C)CC2=O)C2C(=O)CC(C)(C)CC2=O)cc(OC)c1OC (centres undefined)	-	-	658	-	-	-	-
COc1ccccc1NC(=O)CSc1nncn1N	-	-	-	-	-	-	.
O=c1c(-c2ccc(F)cc2)[n+]([O-])c2ccccc2n1OCc1ccccn1	-	-	-	-	-	-	.
COc1ccc(CNC[C@H]2O[C@@H](n3cnc4c(N)ncnc43)[C@H](O)[C@@H]2O)cc1OC	.	.	-	.	.	.	.
CC(C)(C)NC(=O)NC(=O)CN1CCN(S(=O)(=O)c2ccc3c(c2)OCCO3)CC1	-	-	988	-	.	-	-
COC(=O)C(Cc1ccccc1)NC(=O)CCC(=O)NC(C)CCc1ccccc1 (centres undefined)	-	-	-	-	-	-	.
O=C(NCCCn1ccnc1)Nc1cccc2ccccc12	-	-	762	-	-	-	-
Cc1ccc(C(=O)N/C(=C/c2ccc(-c3cccc([N+](=O)[O-])c3)o2)C(=O)NC(C)C)cc1	-	-	-	-	-	-	.
O=C(CSc1cccc[n+]1[O-])N1CCc2ccccc21	-	-	898.4	-	-	-	-
Cc1cc(C)nc(Nc2cccc(Cl)c2)n1	-	-	-	-	-	-	.
Cc1ccc(S(=O)(=O)n2cccc2C)cc1	.	.	688	.	.	.	-
C=CCn1c(CCC)nc2ccccc21	-	-	633.7	-	-	-	-
Cc1c(NC(=O)C(C)OC(=O)CCOc2ccccc2)c(=O)n(-c2ccccc2)n1C (centres undefined)	.	.	-	.	.	.	.
c1ccc2cc(Cn3ccnc3)ccc2c1	-	-	413.1	-	.	-	-
CC(=O)c1ccc(N=C2SCCCN2C(=O)C2CCCC2)cc1	-	-	398	-	-	-	-
O=C(O)[C@@H]1CCCN1S(=O)(=O)c1cccc2cccnc12	.	.	-	.	.	.	.
NC(=O)CC(NC(=O)c1ccccc1)c1ccc(NCc2ccccn2)c([N+](=O)[O-])c1 (centres undefined)	-	-	-	-	-	-	.
SMILES	FID counter	IMP-1 inh	Mot1-301 SUMO	SUMO HTRF inh	NALP1 inh	VIM-2 inh	Yeast Mot1 SUMO
Cc1nc2sc(C(c3ccccc3)N3CCC(O)CC3)c(O)n2n1 (centres undefined)	-	-	+	-	-	-	-
CN(C#N)c1nc(Cl)nc(Nc2cccc(Cl)c2)n1	-	-	596.8	-	-	9.4	-
Cc1ccc2cccc(OCc3nnc(SCC(=O)O)n3C)c2n1	-	-	+	-	-	-	-
CCNC(=O)COc1ccc(S(=O)(=O)Nc2ccccc2)cc1	-	-	798.3	-	-	-	-
CC(C)(C)C(=O)Nc1cc2c3c(c1)CCN3C(=O)CC2	-	-	-	.	-	-	.
O=C1NC(=O)C(c2ccc(F)cc2)N1 (centres undefined)	-	-	-	-	-	-	.
COc1ccc(C2=NOC(Cn3nc(C(=O)NCc4cccs4)cc3-c3ccccc3)C2)cc1 (centres undefined)	.	.	691.6	.	.	.	-
N#C/C(=C\c1cn(-c2ccccc2)nc1-c1cccnc1)c1nnc2n1CCCCC2	-	-	396.9	-	-	-	-

Assay outcomes deposited in PubChem BioAssay by several laboratories.
